HDAC3 inh: blocks human histone deacetylase 3 | AID 2718 | inhibition, % at 8.3 µM | 320,000 tested, 0.15% active | recombinant HDAC3, fluorogenic peptide/trypsin coupled, fluorescence; in the data active = inhibition above about 26%, passing the limit was not always enough; inconclusive = no clear call, values can overlap the other calls
Bfl-1 A1 inh: inhibitors of the anti-apoptotic protein A1, read as caspase activation | MEF A1-2A-BIM cells, Caspase-Glo 3/7 luminescence, 3 h; percent of clofoctol response, vehicle zero | caspase activation, % (concentration not given with the values) | 330,000 tested, 0.066% active | AID 2462;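 active = over half of replicate activation scores above 10%, or exactly half above 10 with the replicate mean above 10; inconclusive = replicate mean below 10 yet half the replicates above 10; inactive = over half of replicates below 10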
ATG4B inh: blocks human ATG4B protease cleavage of LC3 substrate; Q9Y4P1; 340,000 tested, 0.51% active; ATG4B cleavage of LC3-PLA2, NBD-HPC fluorescence, 1 h; inhibition, % at 8.33 µM; AID 504462; in the data active = inhibition above about 40%
LANA-H2A inh: blocks KSHV LANA binding to histone H2A/H2B; Q9QR71; inhibition, % (no concentration beside the values); cell-free LANA-H2A/H2B peptide, fluorescence polarization; 320,000 tested, 0.6% active; AID 2629; in the data active = inhibition mostly above about 10%, no sharp cut-off; inactive = mostly below about 6.7%
Target sequence (Q9QR71 whole entry, looked up): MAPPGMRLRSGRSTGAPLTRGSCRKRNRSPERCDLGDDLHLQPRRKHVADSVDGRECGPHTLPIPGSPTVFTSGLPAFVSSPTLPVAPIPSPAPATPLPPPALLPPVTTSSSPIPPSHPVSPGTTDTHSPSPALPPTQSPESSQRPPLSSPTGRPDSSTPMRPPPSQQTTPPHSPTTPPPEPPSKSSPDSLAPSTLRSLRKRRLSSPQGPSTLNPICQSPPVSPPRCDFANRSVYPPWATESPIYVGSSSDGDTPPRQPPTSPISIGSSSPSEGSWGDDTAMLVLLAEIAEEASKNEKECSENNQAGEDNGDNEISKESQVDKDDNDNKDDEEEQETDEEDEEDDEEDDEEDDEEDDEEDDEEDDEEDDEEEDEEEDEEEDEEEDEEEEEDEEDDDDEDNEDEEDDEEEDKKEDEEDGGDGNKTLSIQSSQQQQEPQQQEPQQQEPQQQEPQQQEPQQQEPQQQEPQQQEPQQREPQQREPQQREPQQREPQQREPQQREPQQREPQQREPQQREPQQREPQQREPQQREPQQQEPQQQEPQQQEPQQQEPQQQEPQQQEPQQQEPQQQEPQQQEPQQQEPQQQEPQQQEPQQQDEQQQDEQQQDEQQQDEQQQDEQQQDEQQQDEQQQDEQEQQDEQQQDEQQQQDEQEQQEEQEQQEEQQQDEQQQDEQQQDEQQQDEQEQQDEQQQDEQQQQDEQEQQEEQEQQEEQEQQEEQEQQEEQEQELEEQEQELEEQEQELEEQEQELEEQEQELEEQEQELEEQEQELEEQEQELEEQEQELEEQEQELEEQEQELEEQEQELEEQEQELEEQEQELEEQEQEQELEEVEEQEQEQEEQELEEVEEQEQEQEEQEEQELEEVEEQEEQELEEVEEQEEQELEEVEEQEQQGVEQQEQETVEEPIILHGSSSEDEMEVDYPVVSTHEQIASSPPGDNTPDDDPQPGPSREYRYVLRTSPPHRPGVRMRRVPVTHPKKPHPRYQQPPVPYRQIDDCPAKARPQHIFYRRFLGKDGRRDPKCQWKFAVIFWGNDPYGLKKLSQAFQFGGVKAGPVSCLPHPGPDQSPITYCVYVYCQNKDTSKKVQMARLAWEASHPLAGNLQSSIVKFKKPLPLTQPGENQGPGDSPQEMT
HKDC1 inh: blocks human hexokinase HKDC1 activity | recombinant HKDC1, G6PDH/diaphorase resazurin coupled fluorescence | Q2TB90 | inhibition, % at 20 µM | 340,000 tested, 0.16% active;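 active = inhibition above about 35% when tested at 20 µM, limit read from the data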;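 also: plate controls were DMSO wells with enzyme for no effect and DMSO wells lacking enzyme for full effect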
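Assay system: recombinant HKDC1 hexokinase; detection: coupled resazurin fluorescence, excitation 525 nm, emission 613 nm; benchmarks: DMSO-plus-enzyme-mix negative control, buffer-substituted positive control; compound dosing: single 20 µM dose; schedule: 90 min at room temperature in dark; also added: glucose plus 1 mM ATP as hexokinase substrates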
AI-2 QS modul: modulates the Vibrio harveyi AI-2 quorum sensing system | 300,000 tested, 0.4% active | activity change, % at 7.5 µM | Vibrio harveyi JMH597 AI-2 luminescence/OD600 ratio, 9 h; hits give low values; strain lacks LuxN and CqsS sensors; 0 = neutral-control median; in the data active = activity change below about -75%, passing the limit was not always enough; inconclusive = no clear call, values can overlap the other calls;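 also: luminescence divided by OD600 gain over 9 h not by final OD600 alone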
An asterisk follows results filed as active; u = inconclusive; x = no result shown; + = active, no number; ! = not confirmed by another sample. In the library only some 1.8% were active in any assay of this set; here they are far more common.

SMILES	HDAC3 inh	Bfl-1 A1 inh	ATG4B inh	LANA-H2A inh	HKDC1 inh	AI-2 QS modul
Cc1ccc([N+](=O)[O-])cc1S(=O)(=O)Nc1ccc(C(=O)N2CCN(C(=O)c3ccco3)CC2)cc1	4	-1	-6	16*	5	x
CC(=O)Nc1ccc(S(=O)(=O)NCCC(=O)OCC(=O)c2cccc(Br)c2)cc1	x	x	2	x	6	x
O=c1[nH]c(=O)n(C2C[C@H](O)[C@@H](CO)O2)cc1C(F)(F)F (stereo not given in full)	-2	0	-2	3	-2	x
CC(C)C(C)NC(=O)COc1ncnc2sccc12 (stereo not given)	7	0	3	0	6	8
O=C(CNC(=O)c1ccc(Br)o1)NNC(=O)c1n[nH]c(=O)c2ccccc12	5	2	0	-2	-1	x
CC(C)=CCN1CCN(Cc2cc(C(C)C)n[nH]2)CC1CCO (stereo not given)	7	0	23	-5	-6	20
Cc1c(C)c2ccc(OCC(=O)N3CCOCC3)c(C)c2oc1=O	-18	0	-11	+	-4	28
O=C(Cc1ccccc1[N+](=O)[O-])NCc1ccccc1Cl	0	-1	-1	-2	-11	-13
Cc1nnc(SCC2=C(C(=O)O)N3C(=O)[C@@H](NC(=O)Cn4cnnn4)[C@H]3SC2)s1	9	0	-7	77*!	-9	14
CCCCN1CC(C)(C)Oc2cccc(F)c2S1(=O)=O	x	x	1	x	-8	x
CC(=O)Nc1ccc(C(=O)NC2CCCC2)cc1	-3	1	-11	-1	-2	x
CNc1nnc(SCC(=O)N2c3ccccc3NC(=O)CC2C)s1 (stereo not given)	-2	0	-35	+	-3	x
c1ccc2c(-c3nnc(SCc4cn5ccccc5n4)o3)c[nH]c2c1	-1	0	12	-3	14	19
c1ccc(CC2CCN(c3nnnn3-c3ccccc3)CC2)cc1	-7	0	-1	-2	-3	-12
COc1ccc(C(=O)n2nnc3ccccc32)cc1Br	96*	0	-5	6	1	9
COc1ccc(NC(=O)CNc2cccc(C#N)c2)cc1Cl	5	1	-13	-3	2	-80*
Cc1cc(C)cc(C(=O)NCC(=O)OCC(=O)NC2CC2)c1	6	0	-3	-4	-8	x
Cc1ccccc1CC(=O)Nc1ccc2c(C)cc(=O)oc2c1	-12	0	-6	1	-12	11
C#CCOCCOCCOCCNc1nc(N2CCN(C(=O)CCCCCCCCCCNC(=O)Cn3cc(CCCCCN)nn3)CC2)nc(N2CCN(C(=O)CCCCCCCCCCNC(=O)[C@H]([C@@H](C)CC)n3cc(CCCCN=C(N)N)nn3)CC2)n1	u	-3	49*	-63	3	x
O=C(O)C1=C[C@@H](c2ccc(C(F)(F)F)cc2)C[C@@H](OCc2ccc(CO)cc2)O1	34*	1	-3	1	2	8
O=[N+]([O-])c1cccc2nc3ccccc3c(NCCCn3ccnc3[N+](=O)[O-])c12	x	x	5	x	5	x
CC1(C)CC[C@]2(C(=O)O)CC[C@]3(CO)C(=CCC4[C@@]5(C)C[C@H](O)[C@H](O)[C@@](C)(C(=O)O)C5CC[C@]43C)[C@@H]2C1 (stereo not given in full)	1	0	4	3	0	x
CS(=O)(=O)N(CC(=O)NCCSc1ccc(Cl)cc1)c1ccc2c(c1)OCO2	6	-1	-15	19*	0	24
CCN1CCS/C1=C/C=C/C1=[N+](CC)CCS1	36*	-1	34	1	-9	12
CC(C(=O)Nc1nnc(C2CC2)s1)N1C(=O)C2CC=CCC2C1=O (stereo not given)	1	0	0	13*	0	x
SMILES	HDAC3 inh	Bfl-1 A1 inh	ATG4B inh	LANA-H2A inh	HKDC1 inh	AI-2 QS modul
O=C1CCCCC1Nc1ccc([N+](=O)[O-])cc1 (stereo not given)	x	x	-5	x	-6	x
O=C(CN1c2cccc3cccc(c23)S1(=O)=O)NCCc1ccc(F)cc1	1	2	-9	0	7	x
NS(=O)(=O)c1ccc(NC(=O)c2cc(Cl)sc2Cl)cc1	-13	1	-2	2	-3	22
COc1[nH]c(/N=C/c2ccccc2)c(C#N)c1C#N	2	-1	-3	44*	14	33
O=C(NCc1cccnc1)C(=O)c1c[nH]c2ccccc12	1	-1	-9	2	-7	12
COc1cc(/C=N/N2CCN(C3c4ccccc4-c4ccccc43)CC2)ccc1O	5	0	2	26*	-5	23
COC1OC(CO)C(N(C)C(C)=O)C1O (stereo not given)	x	x	7	x	-3	x
CCc1cccc(NC(=O)CSC2=NS(=O)(=O)c3ccccc32)c1	36*	0	-5	-7	-2	30
O=C(CSc1nnc(C2CC2)n1-c1ccccc1)N1CCNC1=O	3	-1	-6	47*	2	x
Cc1ccc2c(c1)N(C(C)C(=O)NCc1ccccn1)C(=O)CO2 (stereo not given)	1	1	-6	1	-8	6
C/C(=N\Nc1nncc2ccccc12)c1ccc(C(C)(C)C)cc1	-3	-1	1	-3	4	9
O=S(=O)(NCc1c(Cl)cccc1Oc1ccccc1)c1ccccc1	3	0	38	-2	-2	-6
Cc1ccc(NC(=O)OCc2cccs2)cc1	-2	-3	x	-1	x	-90*
Cc1ccccc1C(=O)Nc1ccnn1C1CCN(Cc2cnn(C(C)C)c2)CC1	-5	0	6	17*	5	-9
CC1(C)OC(=O)C(=Cc2ccc(-c3ccc(S(N)(=O)=O)cc3)o2)C(=O)O1	4	6.1*	-6	-5	2	20
CC(C)(C)c1ccc(/C=N/Nc2ccc(C(=O)O)cc2)cc1	8	-8	38	-2	-6	42
COc1cc(CN2CCCCC2C(=O)Nc2ccc(Oc3ccccc3)nc2)ccc1O (stereo not given)	-6	-1	19	3	8	2
O=C(COC(=O)c1nc(Cl)ccc1Cl)NCc1ccccc1	-6	1	-4	14*	-9	10
Cn1c(NCc2cccs2)nc2ccccc21	-4	-6	-7	22*	-4	15
O=C(O)c1ccc(Oc2ccc([N+](=O)[O-])cc2)c([N+](=O)[O-])c1	x	x	2	x	1	x
COc1ccc(Cl)cc1N(CC(=O)N1CCC(C)CC1)S(C)(=O)=O	-1	0	-2	-2	-2	8
CCNc1nc(C)nc2c1cnn2C	x	x	-15	x	-8	x

Source: PubChem BioAssay (several laboratories)
